Published values of several laboratories.
Compare with care: the assays were run in different laboratories.
Target: Ephrin type-A receptor 5 (EPHA5, Homo sapiens, UniProt P54756)
Sequence (P54756 675-936, limits assumed, as in one of the studies): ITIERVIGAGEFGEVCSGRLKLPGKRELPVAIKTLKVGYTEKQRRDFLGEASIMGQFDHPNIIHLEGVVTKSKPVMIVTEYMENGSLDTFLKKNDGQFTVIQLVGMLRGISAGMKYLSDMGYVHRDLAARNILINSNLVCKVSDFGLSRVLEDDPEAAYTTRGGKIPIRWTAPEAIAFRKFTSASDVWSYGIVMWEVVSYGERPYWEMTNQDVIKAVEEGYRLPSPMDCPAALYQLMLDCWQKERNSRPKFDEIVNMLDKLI

Cc1ccc(Nc2nccc(N(C)c3ccc4c(C)n(C)nc4c3)n2)cc1S(N)(=O)=O
inhibition (enzyme activity; inhibitor; 0.3 µM): 6%

CC/C(=N\NC(=O)NCc1cccc(O)c1)c1ccc(O)c(C)c1O
inhibition (enzyme activity; inhibitor; 0.1 µM): -3.3%

Cc1ccc(NC(=O)c2ccc(C)c(C(F)(F)F)c2)cc1C#Cc1nn(C2CCC(O)CC2)c2ncnc(N)c12 (centres unmarked)
remaining signal (cell-free assay; 10 µM): -1%

CCOCCn1cc(C(=O)Nc2ccc(-n3nc(-c4cccnc4)cc3C(F)(F)F)cn2)ccc1=O
remaining binding (cell-free assay; competition with immobilised ligand; 1 µM): 100%

COc1cc2ncnc(Nc3ccc(Oc4ccccc4)c(C)c3C)c2cc1OC
inhibition (enzyme activity; inhibitor; 1 µM): 1%

C[C@@H]1CN(c2cc(-c3nn(C)c4ccc(OC5(C)CC5)cc34)ncn2)C[C@H](C)O1
remaining binding (cell-free assay; competition with immobilised ligand; 1 µM): 100%

CCCS(=O)(=O)Nc1ccc(F)c(C(=O)c2c[nH]c3ncc(-c4ccc(Cl)cc4)cc23)c1F
inhibition (enzyme activity; inhibitor; 1 µM): < 20%

COc1cc(-c2cc(-c3ccc(N4CCNCC4)cc3)cnc2C)cc(OC)c1OC
inhibition (enzyme activity; inhibitor; 1 µM): 4%

O=C1Nc2ccc(Cl)cc2C1=Cc1cc(Cl)c(O)c(Cl)c1
remaining signal (cell-free assay; 0.5 µM): 99.4%

Cc1cc(-n2nc(Cc3cc(F)cc(C(F)(F)F)c3)nc2C)ccc1C(N)=O
remaining binding (cell-free assay; competition with immobilised ligand; 1 µM): 100%

CNC(=O)c1cc2c(Oc3ccc(NC(=O)C4(C(=O)Nc5ccc(F)cc5)CC4)cc3)ccnc2cc1OC
inhibition (enzyme activity; inhibitor; radiometric; 1 µM): 96%

CNC(=O)c1cc(Oc2ccc(NC(=O)Nc3ccc(Cl)c(C(F)(F)F)c3)cc2)ccn1
inhibition (enzyme activity; inhibitor; 0.3 µM): 32%

O=C1NC(=O)c2cc(Nc3ccc(F)cc3)c(Nc3ccc(F)cc3)cc21
remaining signal (cell-free assay; 0.5 µM): 95.4%

CC(=O)N1CCC(c2ccc(C(=O)NC3=NCCN3)cc2C(F)(F)F)CC1
remaining binding (cell-free assay; competition with immobilised ligand; 1 µM): 100%

CC(C)(C)c1nc2c(s1)c1nc(N)ncc1c1ccc(NS(=O)(=O)c3c(F)cccc3F)c(F)c12
remaining activity (enzyme activity; inhibitor; radiometric; 1 µM): 109%

O=c1nc(-c2ccccn2)sc2ccccc12
remaining binding (cell-free assay; competition with immobilised ligand; 1 µM): 94%

O=C(Nc1cnn(-c2csc(C(=O)NC3COC3)c2)c1)Nc1c(F)cccc1Cl
remaining activity (enzyme activity; inhibitor; 5 µM): 95%
